Measurements from ChEMBL document CHEMBL1143876, “Synthesis, analgesic, anti-inflammatory, and antimicrobial activity of some novel pyrimido[4,5-b]quinolin-4-ones” (2008).

Key:
[1] = tested on: Mus musculus; experiment: Analgesic activity against acetic acid-induced abdominal constriction in Swiss albino mouse at 15 mg/kg, po after 20 mins by writhing test relative to acetylsalicylic acid; format: functional, Abdomen
Method in brief: (§1)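 Mice of both sexes, 25–30 g, dosed orally in 10% v/v Tween 80 in water. Test agents were given at 15 mg/kg and acetylsalicylic acid at 100 mg/kg. 30 min later, 0.7% acetic acid (10 ml/kg) ip. Writhes counted over 20 min; six per group. % protection = (control mean − treated mean)/control mean ×100; means ± SE.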

[2] = tested on: Mus musculus; experiment: Analgesic activity in Swiss albino mouse assessed as reaction time at 15 mg/kg, po after 30 mins by hot plate test; format: functional
Method in brief: (§2)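 Mice of both sexes, 25–30 g, on a hot plate at 53 ± 0.5 °C; reaction time taken to hind-paw lick or jump, 60 s cut-off. Baseline read before dosing. Oral dosing in 10% v/v Tween 80 in water: test agents 15 mg/kg, acetylsalicylic acid 100 mg/kg. Re-read at 15, 30, 60 and 90 min; means ± SE.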

[3] = tested on: Mus musculus; experiment: Analgesic activity in Swiss albino mouse assessed as reaction time at 15 mg/kg, po after 60 mins by hot plate test; format: functional; method in brief: as §2
[4] = tested on: Mus musculus; experiment: Analgesic activity in Swiss albino mouse assessed as reaction time at 15 mg/kg, po after 90 mins by hot plate test; format: functional; method in brief: as §2
[5] = tested on: Mus musculus; experiment: Analgesic activity against acetic acid-induced abdominal constriction in Swiss albino mouse at 15 mg/kg, po after 20 mins by writhing test; format: functional, Abdomen; method in brief: as §1
[6] = tested on: Escherichia coli; experiment: Antimicrobial activity against Escherichia coli at 50 ug/disk after 24 to 28 hrs; format: functional; details: read-out: IZ
Method in brief: (§3)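 Agar disk diffusion: 5 mm paper disks loaded with 50 µg/disk in DMSO. Inhibition zones read after 24–28 h at 37 °C for bacteria, or 5 days at 28 °C for clinical Candida isolates grown on Sabouraud dextrose agar. Zone graded 6–10 mm slight, 11–15 mm moderate, >15 mm high. Reference disks: nalidixic acid 30 µg, nystatin 100 U.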

[7] = tested on: Klebsiella pneumoniae; experiment: Antimicrobial activity against Klebsiella pneumoniae at 50 ug/disk after 24 to 28 hrs; format: functional; details: read-out: IZ; method in brief: as §3
[8] = tested on: Pseudomonas aeruginosa; experiment: Antimicrobial activity against Pseudomonas aeruginosa at 50 ug/disk after 24 to 28 hrs; format: functional; details: read-out: IZ; method in brief: as §3
[9] = tested on: Staphylococcus aureus; experiment: Antimicrobial activity against Staphylococcus aureus at 50 ug/disk after 24 to 28 hrs; format: functional; details: read-out: IZ; method in brief: as §3
[10] = tested on: Nakaseomyces glabratus; experiment: Antimicrobial activity against Candida glabrata at 50 ug/disk after 5 days; format: functional; details: for zone of inhibition at 50 µg/disc: 120 h, read-out: IZ; method in brief: as §3
[11] = tested on: Pseudomonas aeruginosa; experiment: Antimicrobial activity against Pseudomonas aeruginosa; format: functional
Method in brief: (§4)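 MIC found by disk diffusion using disks carrying varying amounts of compound per disk, in DMSO. Incubated 24–28 h at 37 °C for bacteria and 5 days at 28 °C for Candida. MIC given in µg/disk.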

[12] = tested on: Candida albicans; experiment: Antimicrobial activity against Candida albicans; format: functional; method in brief: as §4
[13] = tested on: Escherichia coli; experiment: Antimicrobial activity against Escherichia coli; format: functional; method in brief: as §4
[14] = tested on: Staphylococcus aureus; experiment: Antimicrobial activity against Staphylococcus aureus; format: functional; method in brief: as §4
[15] = tested on: Klebsiella pneumoniae; experiment: Antimicrobial activity against Klebsiella pneumoniae; format: functional; method in brief: as §4
[16] = tested on: Candida albicans; experiment: Antimicrobial activity against Candida albicans at 50 ug/disk after 5 days; format: functional; details: 120 h, read-out: IZ; method in brief: as §3
[17] = tested on: Rattus norvegicus; experiment: Antiinflammatory activity against carrageenan-induced paw edema in Sprague-Dawley rat at 15 mg/kg, po after 4 hrs; format: functional
Method in brief: (§5)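 Adult male rats, 150–180 g, six per group. Oral dose 1 h before 0.1 ml 1% carrageenin sc into the left hind footpad: test agents 15 mg/kg as suspension, indomethacin 10 mg/kg; vehicle 10% Tween 80. Paw volume by plethysmometer before injection, then hourly for 4 h. Edema % = (Vt−Vc)/Vc; inhibition % = (Ec−Et)/Ec. Potency taken relative to indomethacin. Means ± SE.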

[18] = tested on: Rattus norvegicus; experiment: Antiinflammatory activity against carrageenan-induced paw edema in Sprague-Dawley rat at 15 mg/kg, po relative to indomethacin after 3 hrs; format: functional; method in brief: as §5
[19] = tested on: Rattus norvegicus; experiment: Antiinflammatory activity against carrageenan-induced paw edema in Sprague-Dawley rat at 15 mg/kg, po after 3 hrs; format: functional; method in brief: as §5
[20] = tested on: Rattus norvegicus; experiment: Antiinflammatory activity against carrageenan-induced paw edema in Sprague-Dawley rat at 15 mg/kg, po relative to indomethacin after 4 hrs; format: functional; method in brief: as §5
[21] = tested on: Rattus norvegicus; experiment: Antiinflammatory activity against carrageenan-induced paw edema in Sprague-Dawley rat at 15 mg/kg, po after 1 hr; format: functional; method in brief: as §5
[22] = tested on: Rattus norvegicus; experiment: Antiinflammatory activity against carrageenan-induced paw edema in Sprague-Dawley rat at 15 mg/kg, po relative to indomethacin after 1 hr; format: functional; method in brief: as §5
[23] = tested on: Rattus norvegicus; experiment: Antiinflammatory activity against carrageenan-induced paw edema in Sprague-Dawley rat at 15 mg/kg, po after 2 hrs; format: functional; method in brief: as §5
[24] = tested on: Rattus norvegicus; experiment: Antiinflammatory activity against carrageenan-induced paw edema in Sprague-Dawley rat at 15 mg/kg, po relative to indomethacin after 2 hrs; format: functional; method in brief: as §5

O=c1c2c(-c3ccccc3)c3c(nc2nc2n(-c4ccccc4)nc(-c4ccccc4)n12)CCCC3
Activity [1]: 8.89% | Time [2]: 9.84 s | Time [3]: 11.62 s | Time [4]: 11.88 s | Activity [5]: 4.6%

CCn1cc(C(=O)O)c(=O)c2ccc(C)nc21 [NALIDIXIC ACID]
zone of inhibition at 50 µg/disc [6]: 24 mm | zone of inhibition at 50 µg/disc [7]: 25 mm | zone of inhibition at 50 µg/disc [8]: 25 mm | zone of inhibition at 50 µg/disc [9]: 25 mm

Cc1n[nH]c2nc3nc4c(c(-c5ccccc5)c3c(=O)n12)CCCC4
Activity [1]: 11.2% | zone of inhibition at 50 µg/disc [6]: 20 mm | zone of inhibition at 50 µg/disc [10]: 13 mm | MIC [11]: 20 µg | MIC [12]: 50 µg | Time [2]: 8.68 s | Time [3]: 8.8 s | MIC [13]: 20 µg | MIC [14]: 20 µg | MIC [15]: 20 µg | Time [4]: 10.4 s | Activity [5]: 5.8% | zone of inhibition at 50 µg/disc [7]: 20 mm | zone of inhibition at 50 µg/disc [8]: 21 mm | zone of inhibition at 50 µg/disc [9]: 21 mm | zone of inhibition at 50 µg/disc [16]: 18 mm

Nn1c(-c2ccccc2)cn2c(=O)c3c(-c4ccccc4)c4c(nc3nc12)CCCC4
Activity [1]: 71.76% | zone of inhibition at 50 µg/disc [6]: 21 mm | MIC [11]: 20 µg | Time [2]: 9.42 s | Time [3]: 11.41 s | MIC [13]: 20 µg | MIC [14]: 20 µg | MIC [15]: 20 µg | Time [4]: 10.67 s | Activity [5]: 37.1% | zone of inhibition at 50 µg/disc [7]: 22 mm | zone of inhibition at 50 µg/disc [8]: 23 mm | zone of inhibition at 50 µg/disc [9]: 19 mm

NYSTATIN
inhibition zone (IZ) [10]: 19 mm

O=c1[nH]c(N/N=C\c2ccccc2)nc2nc3c(c(-c4ccccc4)c12)CCCC3
Activity [1]: 67.51% | zone of inhibition at 50 µg/disc [6]: 15 mm | zone of inhibition at 50 µg/disc [10]: 7 mm | Time [2]: 10.08 s | Time [3]: 12.52 s | Time [4]: 12.68 s | Activity [5]: 34.9% | zone of inhibition at 50 µg/disc [7]: 18 mm | zone of inhibition at 50 µg/disc [8]: 14 mm | zone of inhibition at 50 µg/disc [9]: 16 mm | zone of inhibition at 50 µg/disc [16]: 7 mm

Nc1n[nH]c2nc3nc4c(c(-c5ccccc5)c3c(=O)n12)CCCC4
inhibition in vivo at 15 mg/kg [17]: 9.5% | inhibition in vivo at 15 mg/kg [18]: 6.6% | Activity [1]: 110.44% | zone of inhibition at 50 µg/disc [6]: 20 mm | MIC [11]: 30 µg | inhibition in vivo at 15 mg/kg [19]: 2.8% | inhibition in vivo at 15 mg/kg [20]: 20.5% | Time [2]: 5.14 s | inhibition in vivo at 15 mg/kg [21]: 10.1% | Time [3]: 6.74 s | MIC [13]: 30 µg | MIC [14]: 30 µg | MIC [15]: 30 µg | inhibition in vivo at 15 mg/kg [22]: 17.7% | inhibition in vivo at 15 mg/kg [23]: 1.2% | inhibition in vivo at 15 mg/kg [24]: 2.1% | Time [4]: 7.62 s | Activity [5]: 57.1% | zone of inhibition at 50 µg/disc [7]: 22 mm | zone of inhibition at 50 µg/disc [8]: 22 mm | zone of inhibition at 50 µg/disc [9]: 21 mm

O=c1c2c(-c3ccccc3)c3c(nc2nc2[nH]nnn12)CCCC3
Activity [1]: 27.07% | zone of inhibition at 50 µg/disc [6]: 18 mm | MIC [11]: 30 µg | Time [2]: 9.16 s | Time [3]: 10.78 s | MIC [13]: 30 µg | MIC [14]: 30 µg | MIC [15]: 30 µg | Time [4]: 10.08 s | Activity [5]: 14% | zone of inhibition at 50 µg/disc [7]: 16 mm | zone of inhibition at 50 µg/disc [8]: 22 mm | zone of inhibition at 50 µg/disc [9]: 17 mm
